Assay results as given in ChEMBL document CHEMBL1135506, “Correlations between cytotoxicity and topography of some 2-arylidenebenzocycloalkanones determined by X-ray crystallography” (J Med Chem, 2002).
pIC50: −log10 of the molar value.

How the values were obtained:
[1] = tested on: CCRF-CEM; experiment: Inhibitory concentration against CEM T-lymphocytes; assay type: functional, cell-based; details: Homo sapiens
How it was run: (§1)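 Murine L1210 lymphoid leukemia cells, human Molt 4/C8 T-lymphocytes and human CEM T-lymphocytes were tested up to a maximum concentration of 500 µM, and the read-out was IC50 (µM).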

[2] = tested on: P388; experiment: Inhibitory activity against Murine P388 cells; assay type: functional, cell-based; details: Mus musculus
[3] = tested on: L1210; experiment: Inhibitory activity against L1210 leukemia cells; assay type: functional, cell-based; details: Mus musculus; how it was run: as §1
[4] = Inhibitory concentration against proliferation of human Molt 4/C8 cells; assay type: functional, cell-based; details: Molt4/C8; how it was run: as §1
[5] = Partition coefficient (logP); assay type: physicochemical; details: octanol/water
[6] = tested on: L1210; experiment: Effect on protein biosyntheses in leukemia L1210 cells; assay type: functional, cell-based; details: Mus musculus
How it was run: (§2)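 L1210 cells, ~2 × 10⁵ per well, were exposed to a range of concentrations together with 0.25 µCi of [methyl-³H]deoxythymidine (DNA), [5-³H]uridine (RNA) or [3,4-³H]leucine (protein). They were incubated 20 h at 37 °C. Radioactivity in the trichloroacetic acid-insoluble fraction was then counted by liquid scintillation.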

[7] = tested on: L1210; experiment: Effect on DNA biosyntheses in leukemia L1210 cells; assay type: functional, cell-based; details: Mus musculus; how it was run: as §2
[8] = tested on: L1210; experiment: Effect on RNA biosyntheses in leukemia L1210 cells; assay type: functional, cell-based; details: Mus musculus; how it was run: as §2
[9] = tested on: L1210; experiment: Effect on proliferation of leukemia L1210 cells; assay type: functional, cell-based; details: Mus musculus; how it was run: as §1

| Structure (SMILES) | pIC50 [1] | pIC50 [2] | pIC50 [3] | logP [5] | pIC50 [6] | pIC50 [7] | pIC50 [8] | pIC50 [9] | pIC50 [4] |
| --- | --- | --- | --- | --- | --- | --- | --- | --- | --- |
| O=C1/C(=C/c2ccccc2Br)Cc2ccccc21 | 4.33 | < 4.30 | 4.19 | – | – | – | – | – | 4.02 |
| Cc1ccccc1/C=C1\CCCc2ccccc2C1=O | 4.36 | 4.82 | 4.21 | 4.92 | – | – | – | – | 4.44 |
| COc1ccccc1/C=C1\Cc2ccccc2C1=O | 4.24 | 4.55 | 3.77 | – | 3.78 | 3.39 | 3.53 | 3.77 | 3.51 |
| Cc1ccccc1/C=C1\CCc2ccccc2C1=O | 4.36 | 4.75 | 4.30 | – | – | – | – | – | 4.38 |
| O=C1/C(=C/c2ccccc2Br)CCCc2ccccc21 | 4.49 | 4.70 | 4.43 | 5.04 | – | – | – | – | 4.42 |
| COc1cccc(/C=C2\Cc3ccccc3C2=O)c1OC | 4.42 | 4.54 | 3.67 | – | – | – | – | – | 4.28 |
| O=C1/C(=C/c2ccc(Cl)cc2Cl)Cc2ccccc21 | < 3.30 | < 4.30 | < 3.30 | – | – | – | – | – | < 3.30 |
| COc1ccccc1/C=C1\CCCc2ccccc2C1=O | 4.54 | 4.74 | 4.34 | 4.69 | – | – | – | – | 4.43 |
| COc1cc(/C=C2\Cc3ccccc3C2=O)cc(OC)c1OC | < 3.30 | < 4.30 | < 3.30 | – | – | – | – | – | < 3.30 |
| O=C1/C(=C/c2ccccc2Cl)Cc2ccccc21 | 4.24 | 4.58 | 3.82 | – | – | – | – | – | 3.89 |
| COc1ccc(/C=C2\Cc3ccccc3C2=O)cc1OC | 3.54 | 4.62 | 3.58 | – | – | – | – | – | 3.33 |
| O=C1/C(=C/c2ccc(Cl)cc2Cl)CCCc2ccccc21 | 3.39 | 4.85 | < 3.30 | 5.65 | – | – | – | – | < 3.30 |
| O=C1/C(=C/c2ccccc2F)Cc2ccccc21 | 4.33 | 4.50 | 3.82 | – | – | – | – | – | 4.27 |
| Cc1ccccc1/C=C1\Cc2ccccc2C1=O | 4.25 | 4.62 | 3.68 | – | – | – | – | – | 3.81 |
| COc1cccc(/C=C2\CCCc3ccccc3C2=O)c1OC | 3.85 | 5.07 | < 3.30 | 4.54 | – | – | – | – | < 3.30 |
| COc1ccc(/C=C2\Cc3ccccc3C2=O)c(OC)c1 | 4.06 | 4.89 | 4.85 | – | – | – | – | – | 4.31 |
| O=C1/C(=C/c2ccc(Cl)c(Cl)c2)Cc2ccccc21 | 3.40 | 4.60 | < 3.30 | – | – | – | – | – | < 3.30 |
| COc1ccc(/C=C2\CCCc3ccccc3C2=O)c(OC)c1 | 4.32 | 5.11 | 4.91 | 5.01 | – | – | – | – | 4.15 |
| N[C@@H](Cc1ccc(N(CCCl)CCCl)cc1)C(=O)O | – | – | – | – | – | < 4.00 | < 4.00 | – | – |
| COc1ccc(/C=C/C(=O)c2ccccc2)cc1 [4-METHOXY CHALCONE] | 4.47 | 4.97 | 4.30 | – | – | – | – | – | 4.52 |

Continued, in another order:

| pIC50 [1] | pIC50 [2] | pIC50 [3] | logP [5] | pIC50 [6] | pIC50 [7] | pIC50 [8] | pIC50 [9] | Structure (SMILES) | pIC50 [4] |
| --- | --- | --- | --- | --- | --- | --- | --- | --- | --- |
| 5.14 | 4.90 | 4.97 | – | – | – | – | – | O=C1/C(=C/c2ccccc2[N+](=O)[O-])CCc2ccccc21 | 5.09 |
| 5.01 | 4.88 | 3.68 | – | – | – | – | – | O=C1/C(=C/c2ccc(Cl)c(Cl)c2)CCc2ccccc21 | 4.54 |
| 5.73 | 5.58 | 5.10 | – | – | – | – | – | COc1ccc(/C=C2\CCc3ccccc3C2=O)c(OC)c1 | 5.77 |
| 5.06 | 4.76 | 4.46 | – | – | – | – | – | O=C1/C(=C/c2ccc(Cl)cc2Cl)CCc2ccccc21 | 4.55 |
| 4.68 | 4.66 | 4.64 | – | – | – | – | – | O=C1/C(=C/c2ccccc2F)CCc2ccccc21 | 4.44 |
| 5.07 | 4.80 | 4.19 | – | – | – | – | – | COc1ccccc1/C=C/C(=O)c1ccccc1 | 5.07 |
| 4.74 | 4.90 | 4.37 | 5.04 | – | – | – | – | O=C1/C(=C/c2ccccc2Cl)CCCc2ccccc21 | 4.43 |
| 4.55 | 5.09 | < 4.00 | 4.13 | – | – | – | – | COc1ccc(/C=C2\CCCc3ccccc3C2=O)cc1OC | < 4.70 |
| 4.54 | 4.91 | 4.42 | – | – | – | – | – | COc1cccc(/C=C2\CCc3ccccc3C2=O)c1OC | 4.38 |
| 4.86 | 5.12 | 4.23 | – | – | – | – | – | O=C(/C=C/c1ccc([N+](=O)[O-])cc1)c1ccccc1 | 5.08 |
| 5.05 | 4.82 | 4.08 | – | – | – | – | – | O=C(/C=C/c1cccc([N+](=O)[O-])c1)c1ccccc1 | 5.07 |
| 4.93 | 5.06 | 4.45 | 4.29 | – | – | – | – | COc1cc(/C=C2\CCCc3ccccc3C2=O)cc(OC)c1OC | 4.64 |
| 5.07 | 5.01 | 4.35 | – | – | – | – | – | COc1cccc(/C=C/C(=O)c2ccccc2)c1 | 5.10 |
| 4.55 | 4.88 | 4.22 | 4.55 | – | – | – | – | O=C1/C(=C/c2ccccc2F)CCCc2ccccc21 | 4.38 |
| 4.60 | 4.71 | 4.48 | – | – | – | – | – | O=C1/C(=C/c2ccccc2Br)CCc2ccccc21 | 4.43 |
| 5.07 | 5.24 | 4.38 | – | – | – | – | – | COc1ccc(/C=C2\CCc3ccccc3C2=O)cc1OC | 4.94 |
| 4.93 | 4.91 | 4.34 | 5.71 | – | – | – | – | O=C1/C(=C/c2ccc(Cl)c(Cl)c2)CCCc2ccccc21 | 4.74 |
| 4.79 | 4.44 | 4.33 | 4.07 | – | – | – | – | O=C1/C(=C/c2ccccc2[N+](=O)[O-])CCCc2ccccc21 | 4.40 |
| 5.06 | 4.76 | 4.52 | – | – | – | – | – | O=C1/C(=C/c2ccccc2Cl)CCc2ccccc21 | 4.53 |
| 5.15 | 5.17 | 4.51 | – | – | – | – | – | COc1cc(/C=C2\CCc3ccccc3C2=O)cc(OC)c1OC | 5.08 |
| 5.45 | 6.13 | 5.12 | – | 4.76 | 4.83 | 4.93 | 5.12 | O=C1/C(=C/c2ccccc2[N+](=O)[O-])Cc2ccccc21 | 5.60 |
| 5.07 | 5.43 | 4.52 | – | – | – | – | – | O=C(/C=C/c1ccccc1[N+](=O)[O-])c1ccccc1 | 5.08 |
| 4.90 | 4.76 | 4.39 | – | – | – | – | – | COc1ccccc1/C=C1\CCc2ccccc2C1=O | 4.50 |
